Measured values taken from ChEMBL document CHEMBL4330094, “Potent Metabolic Sialylation Inhibitors Based on C-5-Modified Fluorinated Sialic Acids” (J Med Chem, 2019).
Active and inactive are the calls of the source. The rule behind the calls is not given here.

Experiments:
[1] = Inhibition of sialyltransferase in human HeLa cells assessed as decrease in lectin binding after 3 days by biotinylated MAL2 lectin and streptavidin-PE based flow cytometry; type: cell-based
In short: (§1)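 Each cell line was incubated 3 days with increasing compound concentrations or equivalent DMSO. Cells were stained with biotinylated MALII (5 µg/ml) in carbo-free blocking buffer with 1 mM CaCl/MgCl for 45-60 min at 4 °C, washed in PBS/1% BSA/0.02% azide, then stained with streptavidin-PE for 20 min at 4 °C. For flow cytometry, MFI was normalized to control as % lectin binding.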

B16-F10 [2] = assay: Effect on total cell surface glycosylation in mouse B16F10 cells assessed as inhibition of biotinylated WGA-lectin binding at 102.4 uM after 3 days by flow cytometry; type: cell-based; settings: b16-f10, 72 h
In short: (§2)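 B16-F10 cells were exposed 3 days to 102.4 µM compound or DMSO. Staining used biotinylated lectins (AAL 5, PNA 5, GSL-I 1, LCA 1, PHA-L 1, PSA 1, SJA 1, WGA 1 µg/ml) in carbo-free blocking buffer with 1 mM CaCl and 1 mM MgCl for 45-60 min at 4 °C, then streptavidin-PE for 20 min at 4 °C. Flow cytometry read-out was MFI, mean ± SEM from two independent experiments.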

[3] = Inhibition of sialyltransferase in mouse B16F10 cells assessed as decrease in lectin binding after 3 days by biotinylated MAL2 lectin and streptavidin-PE based flow cytometry; type: cell-based; in short: as §1
B16-F10 [4] = assay: Cytotoxicity against mouse B16F10 cells assessed as reduction in metabolic activity at 204.8 uM after 3 days by MTT assay; type: ADME, cell-based; settings: b16-f10, 72 h
B16-F10 [5] = assay: Cytotoxicity against mouse B16F10 cells assessed as reduction in metabolic activity at <51.2 uM after 3 days by MTT assay; type: ADME, cell-based; settings: b16-f10, 72 h
B16-F10 [6] = assay: Effect on total cell surface glycosylation in mouse B16F10 cells assessed as inhibition of biotinylated PNA lectin binding at 102.4 uM after 3 days by flow cytometry; type: cell-based; settings: b16-f10, 72 h; in short: as §2
B16-F10 [7] = assay: Effect on total cell surface glycosylation in mouse B16F10 cells assessed as inhibition of biotinylated AAL-lectin binding at 102.4 uM after 3 days by flow cytometry; type: cell-based; settings: b16-f10, 72 h; in short: as §2
B16-F10 [8] = assay: Effect on total cell surface glycosylation in mouse B16F10 cells assessed as inhibition of biotinylated PHA-L lectin binding at 102.4 uM after 3 days by flow cytometry; type: cell-based; settings: b16-f10, 72 h; in short: as §2
[9] = Inhibition of sialyltransferase in mouse 9464D cells assessed as decrease in lectin binding after 3 days by biotinylated MAL2 lectin and streptavidin-PE based flow cytometry; type: cell-based; in short: as §1
B16-F10 [10] = assay: Effect on total cell surface glycosylation in mouse B16F10 cells assessed as inhibition of biotinylated LCA-lectin binding at 102.4 uM after 3 days by flow cytometry; type: cell-based; settings: b16-f10, 72 h; in short: as §2
B16-F10 [11] = assay: Effect on total cell surface glycosylation in mouse B16F10 cells assessed as inhibition of biotinylated SJA-lectin binding at 102.4 uM after 3 days by flow cytometry; type: cell-based; settings: b16-f10, 72 h; in short: as §2
[12] = Inhibition of sialyltransferase in mouse EL4 cells assessed as decrease in lectin binding after 3 days by biotinylated MAL2 lectin and streptavidin-PE based flow cytometry; type: cell-based; in short: as §1
B16-F10 [13] = assay: Inhibition of sialyltransferase in mouse B16-F10 cells assessed as recovery time for sialylation at 51.2 uM pretreated for 3 days followed by washing and re-seeding and measured after 6 days by biotinylated MAL2 lectin-based flow cytometry; type: cell-based
In short: (§3)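 B16-F10 cells were pretreated 3 days with 25.6 or 51.2 µM compound or DMSO, washed, reseeded, and sampled daily for 6 days. They were stained with biotinylated MALII (5 µg/ml, 45-60 min, 4 °C) plus streptavidin-PE. Flow cytometry MFI was normalized to control as % lectin binding.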

[14] = Inhibition of sialyltransferase in human THP1 cells assessed as decrease in lectin binding after 3 days by biotinylated MAL2 lectin and streptavidin-PE based flow cytometry; type: cell-based; in short: as §1
[15] = biological target: N-acylneuraminate cytidylyltransferase (Mus musculus, UniProt Q99KK2); assay: Prodrug activation in mouse B16F10 cells assessed as CMAS-mediated CMP-SiaFR levels at 51.2 uM after 1 to 24 hrs using fluorinated compounds by reverse-phase ion pairing chromatography/triple quadrupole mass spectrometric analysis; type: cell-based
In short: (§4)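 B16-F10 cells were incubated 1, 2, 4, 8 or 24 h with 51.2 µM fluorinated analogue or DMSO. Cells were washed with ammonium carbonate buffer (pH 7.4) and snap-frozen in liquid nitrogen. Extraction was twice for 3 min with cold 40% acetonitrile/40% methanol/20% water, followed by centrifugation for 3 min and vacuum drying.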

B16-F10 [16] = assay: Effect on total cell surface glycosylation in mouse B16F10 cells assessed as inhibition of biotinylated GSL1-lectin binding at 102.4 uM after 3 days by flow cytometry; type: cell-based; settings: b16-f10, 72 h; in short: as §2
B16-F10 [17] = assay: Effect on total cell surface glycosylation in mouse B16F10 cells assessed as inhibition of biotinylated PSA-lectin binding at 102.4 uM after 3 days by flow cytometry; type: cell-based; settings: b16-f10, 72 h; in short: as §2
B16-F10 [18] = assay: Inhibition of sialyltransferase in mouse B16-F10 cells assessed as recovery time for sialylation at 25.6 uM pretreated for 3 days followed by washing and re-seeding and measured after 6 days by biotinylated MAL2 lectin-based flow cytometry; type: cell-based; in short: as §3
B16-F10 [19] = assay: Relative inhibitory potency, ratio of SiaFAc to compound EC50 for inhibition of sialyltransferase in mouse B16-F10 cells; type: cell-based
[20] = Inhibition of sialyltransferase in HEK293 cells assessed as decrease in lectin binding after 3 days by biotinylated MAL2 lectin and streptavidin-PE based flow cytometry; type: cell-based, Homo sapiens; in short: as §1
B16-F10 [21] = assay: Inhibition of sialyltransferase in mouse B16-F10 cells assessed as reduction in CMP-Sia pool at 51.2 uM after 1 to 24 hrs using fluorinated compounds by reverse-phase ion pairing chromatography/triple quadrupole mass spectrometric analysis; type: cell-based; in short: as §4

Sequence of N-acylneuraminate cytidylyltransferase (Q99KK2 whole entry): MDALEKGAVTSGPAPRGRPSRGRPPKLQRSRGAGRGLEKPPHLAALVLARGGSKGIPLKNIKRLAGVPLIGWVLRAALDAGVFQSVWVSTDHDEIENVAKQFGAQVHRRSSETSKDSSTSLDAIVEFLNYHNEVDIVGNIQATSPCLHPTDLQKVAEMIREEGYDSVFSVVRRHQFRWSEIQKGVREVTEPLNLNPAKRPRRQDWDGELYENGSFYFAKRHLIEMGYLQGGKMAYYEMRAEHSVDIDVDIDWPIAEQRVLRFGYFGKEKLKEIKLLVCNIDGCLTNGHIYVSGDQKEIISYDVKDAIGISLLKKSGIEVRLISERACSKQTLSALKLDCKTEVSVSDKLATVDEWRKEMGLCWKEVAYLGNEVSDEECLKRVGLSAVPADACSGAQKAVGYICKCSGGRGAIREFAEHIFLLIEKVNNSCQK

SMILES	EC50 [1] [µM]	Activity (B16-F10 [2])	EC50 [3] [µM]	Activity (B16-F10 [4])	Activity (B16-F10 [5])	Activity (B16-F10 [6])	Activity (B16-F10 [7])	Activity (B16-F10 [8])	EC50 [9] [µM]	Activity (B16-F10 [10])	Activity (B16-F10 [11])	EC50 [12] [µM]	TIME (B16-F10 [13]) [h]	EC50 [14] [µM]	Drug metabolism [15]	Activity (B16-F10 [16])	Activity (B16-F10 [17])	sialylation recovery time (B16-F10 [18])	Ratio EC50 (B16-F10 [19])	EC50 [20] [µM]	also measured
C#CCCC(=O)N[C@H]1[C@H]([C@H](OC(C)=O)[C@@H](COC(C)=O)OC(C)=O)OC(OC(C)=O)(C(=O)OC)[C@H](F)[C@@H]1OC(C)=O (stereo partly specified)	62.3	Non-Toxic	40.6	Non-Toxic	Non-Toxic	Non-Toxic	Non-Toxic	Non-Toxic	> 102	Non-Toxic	Non-Toxic	> 102	48 to 72	10.4	Metabolite_Detected	Non-Toxic	Non-Toxic	Active	1	26.2	
CCOC(=O)N[C@H]1[C@H]([C@H](OC(C)=O)[C@@H](COC(C)=O)OC(C)=O)OC(OC(C)=O)(C(=O)OC)[C@H](F)[C@@H]1OC(C)=O (stereo partly specified)	2.02	Non-Toxic	1.78	Non-Toxic	Non-Toxic	Non-Toxic	Non-Toxic	Non-Toxic	8.91	Non-Toxic	Non-Toxic	42	120 to 144	0.45	Metabolite_Detected	Non-Toxic	Non-Toxic	Active	15	2.02	inhibition (B16-F10 [21]): Active
COC(=O)C1(OC(C)=O)O[C@@H]([C@H](OC(C)=O)[C@@H](COC(C)=O)OC(C)=O)[C@H](NC(C)=O)[C@@H](OC(C)=O)[C@H]1F (stereo partly specified)	53	Non-Toxic	26.8	Non-Toxic	Non-Toxic	Non-Toxic	Non-Toxic	Non-Toxic	> 102	Non-Toxic	Non-Toxic	> 102	48 to 72	8.5	Metabolite_Detected	Non-Toxic	Non-Toxic	Active		45.2	
C#CCOC(=O)N[C@H]1[C@H]([C@H](OC(C)=O)[C@@H](COC(C)=O)OC(C)=O)OC(OC(C)=O)(C(=O)OC)[C@H](F)[C@@H]1OC(C)=O (stereo partly specified)	1.65	Non-Toxic	0.72	Non-Toxic	Non-Toxic	Non-Toxic	Non-Toxic	Non-Toxic	10.7	Non-Toxic	Non-Toxic	51	120 to 144	0.42	Metabolite_Detected	Non-Toxic	Non-Toxic	Active	37	1.19	inhibition (B16-F10 [21]): Active
